# According to ChEMBL document CHEMBL3526119, “Effect of the CYP2C8 genotype on the pharmacokinetics and pharmacodynamics of repaglinide” (Drug Metab Dispos, 2011):
# Experiments:
# [1] = AUC (0 to infinity) in healthy white human with SLCO1B1 521CC/CYP2C8*1/*3 combined genotype at 2 mg, po; format: ADME, organism-based; design: dose 2 mg, time infinity, route oral; settings: plasma
# Outline: (§1)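 Healthy Caucasians genotyped for CYP2C8*3 and SLCO1B1 521T>C were given a single oral 2 mg dose of repaglinide, and alcohol, caffeine and grapefruit were withheld. Plasma was sampled before dosing and at 15 times from 0.25 to 24 h. Drug was measured by LC-MS/MS against diclofenac internal standard, linear 0.098–79.139 µg/L. Noncompartmental analysis: Cmax taken as observed; AUC by linear/log-linear trapezoidal rule extrapolated to infinity.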
# [2] = AUC (0 to infinity) in healthy white human at 2 mg, po; format: ADME, organism-based; design: dose 2 mg, time infinity, route oral; settings: plasma; outline: as §1
smiles,measurement,setting,value
CCOc1cc(CC(=O)N[C@@H](CC(C)C)c2ccccc2N2CCCCC2)ccc1C(=O)O [REPAGLINIDE],AUC(0-inf),[1],18.2 ng·h/mL
same,AUC(0-inf),[2],97.4 ng·h/mL
